p97 ATPase inh: inhibitors of human p97 ATPase, primary screen, biochemical. AID 1481, 2009. Transitional endoplasmic reticulum ATPase (Homo sapiens), P55072. recombinant p97 ATPase, Kinase-Glo ATP luminescence, 3 h. inhibition, % at 8 µM. actives 0.42% (n = 220,000); in the data active = inhibition above about 15%;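 note: 0% = DMSO vehicle and 100% = wells lacking enzyme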
Target sequence (P55072 whole entry, looked up): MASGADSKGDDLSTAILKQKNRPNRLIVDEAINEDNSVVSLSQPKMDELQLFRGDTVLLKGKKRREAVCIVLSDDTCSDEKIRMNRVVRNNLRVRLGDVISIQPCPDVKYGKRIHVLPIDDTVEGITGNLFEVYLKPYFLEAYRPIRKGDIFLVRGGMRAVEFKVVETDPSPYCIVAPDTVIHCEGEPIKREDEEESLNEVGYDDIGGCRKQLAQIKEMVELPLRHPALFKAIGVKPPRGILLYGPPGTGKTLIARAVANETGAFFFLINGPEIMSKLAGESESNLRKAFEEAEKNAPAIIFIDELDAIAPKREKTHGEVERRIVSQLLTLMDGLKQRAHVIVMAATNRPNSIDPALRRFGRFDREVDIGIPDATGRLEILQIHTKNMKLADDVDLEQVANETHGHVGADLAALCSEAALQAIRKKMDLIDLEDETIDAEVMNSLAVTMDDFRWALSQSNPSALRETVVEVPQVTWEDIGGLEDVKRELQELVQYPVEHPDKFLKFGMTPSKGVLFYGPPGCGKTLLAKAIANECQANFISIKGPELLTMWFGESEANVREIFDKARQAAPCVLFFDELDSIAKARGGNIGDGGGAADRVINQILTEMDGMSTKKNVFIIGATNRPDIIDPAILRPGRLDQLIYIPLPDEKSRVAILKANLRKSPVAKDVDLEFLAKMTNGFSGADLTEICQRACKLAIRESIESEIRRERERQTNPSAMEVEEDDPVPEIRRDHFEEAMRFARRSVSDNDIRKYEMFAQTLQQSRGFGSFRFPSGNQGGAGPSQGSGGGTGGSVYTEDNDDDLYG
RBBP9 inh: human RBBP9 inhibitors, primary screen, biochemical, fluorescence polarization, FP-Rh probe, HTS; actives 0.2% (n = 220,000); AID 1515, 2009; Serine hydrolase RBBP9 (Homo sapiens), O75884; inhibition, % at 7.94 µM; recombinant RBBP9;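 active = inhibition above the campaign mean of all tested compounds plus 3 SD, cut at about 14% in these data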;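 note: plate controls were DMSO wells with RBBP9 for no effect and wells lacking RBBP9 protein for full effect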
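Assay system: recombinant human RBBP9; Reagent: Serine-hydrolase probe FP-Rh, 375 nM pre-mixing; Doses: 7.94 µM single dose, 0.794% DMSO; Incubation: 30 min then 45 min, 25 °C; Detection: fluorescence polarization (mP), excitation 525 nm, emission 598 nm; Evaluation: percent inhibition from mP, scaled between DMSO and no-protein wells.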
PKD1 inh: inhibitors of human PKD1 kinase, biochemical, fluorescence polarization | PKD1 kinase fluorescence polarization assay | inhibition, % (no concentration beside the values) | actives 0.056% (n = 200,000); in the data active = inhibition above about 50%
PP5 inh: PP5 phosphatase inhibitors, primary screen, biochemical, fluorescence; Serine/threonine-protein phosphatase 5 (Homo sapiens), P53041; purified PP5c, OMFP substrate fluorescence; inhibition, % at 6.7 µM; actives 0.18% (n = 320,000);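 active = inhibition above the campaign's mean inhibition across all tested compounds plus 3 SD, cut at about 9.5% in these data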;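 note: 0% = DMSO only and 100% = 100 µM cantharidin control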
Hsp70 act: Hsp70 transcriptional activators, primary screen, cell-based, HeLa, Hsp70 promoter luciferase, luminescence, 10 µM. HeLa Hsp70 promoter luciferase reporter; scaled: vehicle 0, proteasome-inhibitor control 100%. activation, % at 10 µM. actives 0.04% (n = 200,000). AID 1203, 2008;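 active = activation above the mean across all tested compounds plus 3 SD, cutoff set per campaign, cut at about 5.5% in these data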;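 note: 100% = MG132 at 30 µM as the positive control and 0% = DMSO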
PP1 counter: PP1-alpha phosphatase inhibitors, primary screen, counter-screen for PP5 inhibitor project, biochemical, fluorescence, OMFP substrate, single point. Serine/threonine-protein phosphatase PP1-alpha catalytic subunit (Homo sapiens), P62136. purified PP1alpha. inhibition, % at 6.7 µM. actives 0.9% (n = 320,000). AID 2235, 2010;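 active = inhibition above the mean inhibition of all tested compounds plus 3 SD, computed separately for each screening campaign, cut at about 15% in these data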
Numbers without * were called inactive; nt = not tested or not shown. Compounds with a hit are over-represented: about 1.5% of the library has one in this group of screens.

SMILES | p97 ATPase inh | RBBP9 inh | PKD1 inh | PP5 inh | Hsp70 act | PP1 counter
O=c1cc(-c2ccccc2Cl)oc2c(NS(=O)(=O)c3ccccc3C(F)(F)F)ccc(O)c12 | nt | nt | nt | 2.8 | nt | 10.4
O=C(CCNC(=O)c1ccc([N+](=O)[O-])cc1)Nc1cccc(S(=O)(=O)N2CCCCCC2)c1 | nt | nt | nt | 4.2 | nt | -5.6
COc1cccc(OC)c1-c1nn2c(-c3cc(-c4ccccc4)n[nH]3)nnc2s1 | 0.5 | -2.6 | -0.7 | 5.4 | -0.1 | 58.6*
COc1ccc(/C=C/C(=O)NC(=S)NNC(=O)c2cccnc2)cc1 | 2.8 | 1.0 | -1.8 | 0.8 | -0.1 | 15.9*
COc1ccc(C(=O)Nn2c(CCC(=O)O)ccc2-c2ccc(C)cc2)cc1OC | 4.8 | 2.0 | 0.9 | 2.2 | -0.4 | -1.0
O=C1CC(=C(c2ccccc2)c2ccccc2)C(=O)N1CCCN1CCN(c2cccc(Cl)c2)CC1 | -3.3 | 3.6 | 2.8 | 3.7 | 0.3 | 16.7*
CCOc1ccc(NC(=O)Nc2nnc(CC(=O)NCc3ccccc3)s2)cc1 | 1.7 | -7.8 | -0.2 | -0.6 | -0.3 | 9.1
CCc1nnc(NC(=O)CN2CCN(Cc3cccc(OC)c3)CC2)s1 | nt | nt | nt | -2.3 | nt | -5.1
Cc1ccc(-n2c(-c3ccc(Br)cc3)c[n+]3c2CCc2ccc4cccnc4c2-3)cc1 | 2.8 | 0.7 | -1.6 | 2.0 | 0.2 | 25.0*
CC(C)(c1ccccc1)c1ccc(OCC(O)CNC2CCN(Cc3ccccc3)CC2)cc1 (stereo unspecified) | 1.6 | -1.4 | -2.8 | 0.6 | -0.3 | 16.1*
Fc1cccc(Cl)c1CNc1ccc(N2CCCC2)cc1 | 0.3 | -4.0 | -5.8 | 2.9 | -0.1 | 16.9*
CNc1ccc(Br)cc(C(=O)/C=C/c2ccc3c(c2)OCO3)c1=O | 14.7* | 3.5 | 4.0 | -1.6 | 0.0 | 0.7
Cc1nc2c(C(=O)NCc3ccccc3Cl)c[nH]n2c(=O)c1Cl | 14.7* | -3.5 | -12.7 | 2.1 | -0.2 | 13.6
Oc1c(Cl)cc(Cl)cc1Sc1cc(Cl)cc(Cl)c1O | -13.3 | -4.8 | -9.9 | 9.2 | -0.3 | 39.6*
NC(=O)CCn1c2ccccc2c2ccccc21 | 3.6 | 1.3 | -7.6 | 0.9 | 0.0 | 0.5
COc1ccc(/C=C/C(=O)NC(=S)NNC(=O)c2cccs2)cc1 | 6.8 | -1.0 | 1.6 | -1.9 | -0.4 | 16.5*
COC(=O)c1cc(C(=O)OCC(=O)NC(=O)NCc2ccccc2)cc([N+](=O)[O-])c1 | nt | nt | nt | 4.4 | nt | 2.9
NS(=O)(=O)c1ccc(N=Nc2c(O)ccc3ccccc23)cc1 | -3.1 | -1.3 | 1.8 | -1.0 | -0.1 | 2.7
Cc1csc(SCCn2c(N3CCCC3)nc3c2c(=O)[nH]c(=O)n3C)n1 | 14.5* | -3.4 | -1.0 | 4.6 | 1.0 | -2.0
Nc1nc2c(s1)CCc1c-2cnn1-c1ccccc1 | 15.5* | 10.5 | 2.2 | 2.2 | 0.3 | 3.4
O=C(Nc1cccc(S(=O)(=O)NC2=NCCCCC2)c1)c1cc(-c2ccco2)nc2ccccc12 | -7.6 | -15.0 | nt | -0.7 | nt | 17.1*
Cc1cccc(Cc2cnc(N3C(=N)SC(c4ccccc4)C3=O)s2)c1 (stereo unspecified) | 1.4 | -10.0 | -4.2 | 2.8 | -0.2 | 15.2*
CC(=O)N1CCN(CCS(=O)(=O)c2ccc(Br)cc2)CC1 | nt | nt | nt | 2.4 | nt | -4.8
COc1ccc(NC(=O)CSc2ccc([N+](=O)[O-])cc2)cc1S(=O)(=O)N1CCOCC1 | nt | nt | nt | 0.4 | nt | -4.2
CC(=O)Nc1sc(N/N=C\c2cccc(Cl)c2)nc1-c1cccs1 | 8.7 | -4.3 | 0.2 | 4.2 | 0.0 | 0.0
SMILES | p97 ATPase inh | RBBP9 inh | PKD1 inh | PP5 inh | Hsp70 act | PP1 counter
O=C(CN(Cc1ccccc1)S(=O)(=O)c1ccc(Br)cc1)NCC1CCCO1 (stereo unspecified) | nt | nt | nt | 0.2 | nt | 3.0
Cc1ccc(C(=O)COC(=O)CNC(=O)c2ccccc2)s1 | nt | nt | nt | -0.6 | nt | -1.0
COc1ccc(O[C@H]2C=C[C@@H](c3ccccc3)O[C@@H]2CO/N=C(\C)CCN2CCc3nc(-c4ccccc4)c(-c4ccccc4)cc3C2)cc1 | -0.1 | -12.5 | -8.4 | 1.7 | -0.1 | 19.4*
CCCC(=O)NC(c1ccccc1)c1ccc2cccnc2c1O (stereo unspecified) | nt | nt | nt | -1.6 | nt | 3.0
O=C1N/C(=N/O)S/C1=C/c1cccc([N+](=O)[O-])c1 | -1.1 | -6.0 | -0.2 | -0.4 | -0.2 | -1.2
Cn1cc(CNCCN2CCCCC2=O)c(-c2cccc(Cl)c2)n1 | 2.5 | -5.4 | -9.9 | 0.3 | -0.3 | -8.2
Cc1ccc(F)cc1NC(=O)C1CCCN(c2ncccn2)C1 (stereo unspecified) | 4.0 | -9.3 | -10.6 | -0.6 | 0.3 | 3.0
CC(C)(C)C(=O)Nc1cc2c3c(c1)CCN3C(=O)CC2 | nt | nt | nt | -0.8 | nt | -3.7
Cc1ccc(C(=O)Nc2cccc(S(=O)(=O)N3CCCC3)c2)o1 | nt | nt | nt | 1.7 | nt | -3.0
COC(=O)c1ccc(CNCC(O)COc2ccc(-c3ccccc3)cc2)cc1 (stereo unspecified) | nt | nt | nt | 4.5 | nt | 8.2
Cc1cccc2c(C(=O)N3CCN(c4ccccn4)CC3)cc(-c3cccc(Br)c3)nc12 | nt | nt | nt | 0.8 | nt | 15.4*
C=CCOC(=O)C(=O)/C=C/c1csc2ccccc12 | -1.7 | -2.4 | -9.9 | 1.1 | -0.1 | 8.7
CCOC(=O)c1sc2nccc(N(C)C)c2c1N=CNOCc1c(F)cccc1Cl | -1.1 | -4.3 | 2.8 | 4.0 | -0.4 | 3.2
CC1CCCN(S(=O)(=O)c2ccc(C(=O)Nc3nnc(-c4ccco4)o3)cc2)C1 (stereo unspecified) | nt | nt | nt | 3.9 | nt | 16.9*
CCOC(=O)[C@H]1[C@H]2COc3ccc(OC)cc3[C@@H]2N2C(=O)[C@H](C)NC(=O)[C@@]12C | nt | nt | nt | 0.6 | nt | -2.4
c1ccc(CSc2ccc3nnc(-c4ccccn4)n3n2)cc1 | 0.9 | -2.0 | 37.7 | -0.1 | -0.1 | 7.6
CC1CCN(S(=O)(=O)c2ccc(C(=O)Nc3nnc(-c4ccccn4)o3)cc2)CC1 | 3.7 | -5.0 | -0.4 | 3.9 | -0.1 | 16.8*
COc1ccc(Cl)cc1C(Nc1cccnc1)c1ccc2cccnc2c1O (stereo unspecified) | 8.3 | 5.3 | -1.7 | -0.9 | -0.3 | 17.5*
CCN(CC)c1ccc(-c2nn3c(-c4ccccc4OC)nnc3s2)cc1 | -2.6 | -10.5 | 2.0 | 8.1 | 0.2 | 15.8*

Screening data: PubChem BioAssay, several laboratories
